Reference: ChEMBL document CHEMBL2010680, “Short cyclic peptides derived from the C-terminal sequence of α1-antitrypsin exhibit significant anti-HIV-1 activity” (Bioorg Med Chem Lett, 2012)
Peptide text beside a SMILES is read from it.

How the values were obtained:
[1] = tested on: Human immunodeficiency virus 1; test: Antiviral activity against Human immunodeficiency virus 1 3B infected in human MT2 cells assessed as inhibition of viral replication after 4 days by ELISA; format: functional, organism-based; settings: MT2, 96 h
Outline: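 Read-out is HIV-1 gag p24 antigen in culture supernatants, measured by ELISA and collected on the fourth day post-infection.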

[2] = Cytotoxicity against human MT2 cells after 4 days by XTT assay; format: cell-based
Outline: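 Peptide at graded concentrations was added to an equal volume of MT-2 cells (5 × 10^5/ml) and incubated 4 days at 37 °C. XTT (1 mg/ml) was added, and 4 h later soluble formazan was read at 450 nm with a 650 nm reference. CC50 was calculated from the dose-response.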

[3] = Inhibition of Human immunodeficiency virus 1 3B envelope glycoprotein-mediated cell-cell fusion of infected H9 cells to human MT2 cells measured 2 hrs after wash out by fluorescence analysis; format: cell-based; settings: MT2, 2 h
Outline: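 Fluorescence-labeled H9/HIV-1 IIIB cells were washed, then mixed with MT-2 cells at 1:5 for 2 h at 37 °C, without or with peptide at graded concentrations. Fused cells were counted by fluorescence microscopy, percent inhibition of fusion was calculated, and IC50 was derived from the dose-response.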

[4] = tested on: Human immunodeficiency virus 1; test: Antiviral activity against Human immunodeficiency virus type 1 SF162 pseudovirus expressing envelope glycoprotein 160 infected in human U87 cells after 48 hrs by luminometric analysis; format: functional, cell-based, U-87MG ATCC; settings: Human immunodeficiency virus 1, SF162 ISOLATE, U-87 MG
Outline: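 U87-CCR5 cells were seeded overnight. Pseudovirus (1 ng p24/well) was preincubated with peptide at the indicated concentration for 30 min at 37 °C, then added to the cells for 48 h. Cells were washed with PBS and lysed, and luciferase activity was measured by luminometer. Each peptide was tested in triplicate; data are mean ± SD.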

Row | Compound | IC50 [1] [µM] | IC50 [3] [µM] | IC50 [4] [µM] | CC50 at 96 h [2] [µM]
1 | H-FVFLM-OH | > 100 |  |  | 
2 | H-KPFVFLM-OH | > 100 |  |  | 
3 | H-NKPFVFLM-OH | > 100 |  |  | 
4 | H-PEVFLM-OH | > 100 | > 200 |  | 
5 | H-PFVFLE-OH | > 100 | > 200 |  | 
6 | H-PFVFLM-OH | > 100 | > 200 |  | 
7 | H-PFVFLR-OH | > 100 | > 200 |  | 
8 | H-PFVYLI-OH | > 100 |  |  | 

More lines, main results first:

Row | IC50 [1] [µM] | IC50 [3] [µM] | IC50 [4] [µM] | Compound | CC50 at 96 h [2] [µM]
9 | > 100 | > 200 |  | CSCC[C@@H]1NC(=O)[C@H](CC(C)C)NC(=O)[C@H](Cc2ccccc2)NC(=O)[C@H](C(C)C)NC(=O)[C@H](CCC(=O)O)NC(=O)[C@@H]2CCCN2C(=O)[C@H](CS)NC1=O (cyclo(CPEVFLM)) | > 200
10 | 55.8 | 116 |  | CC(C)C[C@@H]1NC(=O)[C@H](Cc2ccccc2)NC(=O)[C@H](C(C)C)NC(=O)[C@H](Cc2ccccc2)NC(=O)[C@@H]2CCCN2C(=O)[C@H](CS)NC(=O)[C@H](CCC(=O)O)NC1=O (cyclo(CPFVFLE)) | > 200
11 | 8.96 | 67.2 | 5.95 | CSCC[C@@H]1NC(=O)[C@H](CC(C)C)NC(=O)[C@H](Cc2ccccc2)NC(=O)[C@H](C(C)C)NC(=O)[C@H](Cc2ccccc2)NC(=O)[C@@H]2CCCN2C(=O)[C@H](CS)NC1=O (cyclo(CPFVFLM)) | > 200
12 | 74.1 | 74 |  | CC(C)C[C@@H]1NC(=O)[C@H](Cc2ccccc2)NC(=O)[C@H](C(C)C)NC(=O)[C@H](Cc2ccccc2)NC(=O)[C@@H]2CCCN2C(=O)[C@H](CS)NC(=O)[C@H](CCCNC(=N)N)NC1=O (cyclo(CPFVFLR)) | > 200
13 | > 100 |  |  | H-EFVFLM-OH | 
